Here are results for 33 compounds from ChEMBL document CHEMBL1143565, “Pyrido[2,3-d]pyrimidin-7-ones as specific inhibitors of cyclin-dependent kinase 4” (J Med Chem, 2005).

SMILES strings stand for the structures.

The term IC50 denotes the concentration at which inhibition is half-maximal. A low value points to greater potency in that assay.

Holding throughout (assay type): protein-complex assay
Assay [1] has as its target Cyclin-dependent kinase 2/cyclin E (Homo sapiens, UniProt P24941). The experiment in a line: Inhibition of [32P]ATP binding to Cyclin dependent kinase 2-cyclin E. Put shortly: (§1)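 Human recombinant Cdk–cyclin holoenzymes expressed in insect cells via baculovirus. Each reaction held 20 ng enzyme, 1 µg GST-retinoblastoma substrate and inhibitor dilutions in 20 mM Tris pH 7.4, 50 mM NaCl, 1 mM DTT, 10 mM MgCl2. Stopped with TCA and precipitated ≥1 h at 4 °C.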

For assay [2], the target named is Cyclin-dependent kinase 4/cyclin D (Homo sapiens, UniProt P11802). Briefly: (§2) Inhibition of [32P]ATP binding to Cyclin dependant kinase 4-cyclin D. The essentials: (§3)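 Human recombinant Cdk–cyclin holoenzymes expressed in insect cells via baculovirus. Each reaction held 20 ng enzyme, 1 µg GST-retinoblastoma substrate and inhibitor dilutions in 20 mM Tris pH 7.4, 50 mM NaCl, 1 mM DTT, 10 mM MgCl2. Started with [32P]ATP (0.25 µCi), at 25 µM for Cdk4 or 12 µM for Cdk2/E, Cdk2/A and Cdc2/B. Ran 15 min at 25 °C. Stopped with TCA and precipitated ≥1 h at 4 °C.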

The target of assay [3] is Cyclin-dependent kinase 1/cyclin B (Homo sapiens, UniProt P06493). Briefly: Inhibition of [32P]ATP binding to Cyclin dependent kinase 1-cyclin B. The essentials:
as §3

The target in assay [4] is Cyclin-dependent kinase 2/cyclin A (Homo sapiens, UniProt P24941). Briefly: (§4) Inhibition of [32P]ATP binding to Cyclin dependent kinase 2-cyclin A. The essentials:
as §1

The target of assay [5] is Cyclin-dependent kinase 2/cyclin A (Homo sapiens, UniProt P24941+P20248+P78396). The description is as §4. Put shortly:
as §1

Assay [6] has as its target Cyclin-dependent kinase 4/cyclin D (Homo sapiens, UniProt P11802+P24385+P30281+P30279). Described as §2. Put shortly: as §3

Cyclin-dependent kinase 4/cyclin D (Homo sapiens, UniProt P11802+P24385+P30281+P30279), sequence (P11802 whole entry): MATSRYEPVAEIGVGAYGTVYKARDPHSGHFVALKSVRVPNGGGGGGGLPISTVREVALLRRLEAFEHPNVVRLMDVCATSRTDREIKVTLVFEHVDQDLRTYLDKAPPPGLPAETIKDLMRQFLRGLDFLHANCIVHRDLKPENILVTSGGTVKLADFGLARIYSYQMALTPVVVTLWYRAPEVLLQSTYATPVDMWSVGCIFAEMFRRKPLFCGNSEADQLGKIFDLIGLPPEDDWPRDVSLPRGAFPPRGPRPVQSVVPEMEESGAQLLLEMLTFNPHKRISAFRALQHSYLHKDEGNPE
Cyclin-dependent kinase 4/cyclin D (Homo sapiens, UniProt P11802+P24385+P30281+P30279), sequence (P24385 whole entry): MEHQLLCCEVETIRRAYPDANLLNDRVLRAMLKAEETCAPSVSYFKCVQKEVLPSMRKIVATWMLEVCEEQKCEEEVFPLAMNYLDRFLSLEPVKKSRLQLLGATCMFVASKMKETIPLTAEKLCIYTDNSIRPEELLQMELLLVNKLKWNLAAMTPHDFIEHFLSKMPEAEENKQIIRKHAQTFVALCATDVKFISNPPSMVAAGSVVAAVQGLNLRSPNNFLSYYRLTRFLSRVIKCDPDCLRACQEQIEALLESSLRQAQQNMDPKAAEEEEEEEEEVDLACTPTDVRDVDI
Cyclin-dependent kinase 4/cyclin D (Homo sapiens, UniProt P11802+P24385+P30281+P30279), sequence (P30281 whole entry): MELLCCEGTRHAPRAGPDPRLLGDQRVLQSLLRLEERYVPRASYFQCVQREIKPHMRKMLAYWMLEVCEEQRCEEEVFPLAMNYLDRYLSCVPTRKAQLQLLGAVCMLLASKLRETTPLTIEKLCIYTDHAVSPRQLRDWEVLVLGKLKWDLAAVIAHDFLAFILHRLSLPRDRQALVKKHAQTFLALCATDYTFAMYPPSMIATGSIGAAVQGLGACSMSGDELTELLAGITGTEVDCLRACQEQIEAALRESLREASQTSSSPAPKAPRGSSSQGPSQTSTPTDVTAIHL
Cyclin-dependent kinase 4/cyclin D (Homo sapiens, UniProt P11802+P24385+P30281+P30279), sequence (P30279 whole entry): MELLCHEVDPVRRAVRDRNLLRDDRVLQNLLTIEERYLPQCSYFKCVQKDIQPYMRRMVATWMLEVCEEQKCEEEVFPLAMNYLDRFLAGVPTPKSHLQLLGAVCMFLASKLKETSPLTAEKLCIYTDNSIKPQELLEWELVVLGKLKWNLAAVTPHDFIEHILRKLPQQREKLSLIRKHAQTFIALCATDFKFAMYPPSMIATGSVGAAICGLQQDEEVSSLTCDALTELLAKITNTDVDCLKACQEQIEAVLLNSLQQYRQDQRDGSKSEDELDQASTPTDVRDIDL

On to `Cc1cc(=O)n(C2CCCC2)c2nc(Nc3ccc(N4CCOCC4)cc3)ncc12`, for which the IC50 in assay [1] was greater than 5000 nM; in assay [2], 116 nM; in assay [3], 1120 nM; in assay [4] it was greater than 5000 nM.
Regarding `Cc1c(Br)c(=O)n(C2CCCC2)c2nc(Nc3ccc(N4CCNCC4)cc3)ncc12`, the IC50 in assay [1] worked out at 950 nM; in assay [3], 2610 nM; in assay [5], 439 nM.
For `Cc1cc(=O)n(C2CCCC2)c2nc(Nc3ccc(N4CCC(CCCO)CC4)cc3)ncc12`, the IC50 in assay [1] is greater than 5000 nM; in assay [2], 114 nM; in assay [3], greater than 5000 nM; in assay [4], greater than 5000 nM.
Regarding `Cc1cc(=O)n(C2CCCC2)c2nc(Nc3ccc(N4CCN(C(=O)OC(C)(C)C)CC4)cc3)ncc12`, the IC50 in assay [1] is greater than 5000 nM; in assay [2] it was 425 nM; in assay [4], greater than 5000 nM.
With `Cc1cc(=O)n(CCC(C)C)c2nc(Nc3ccc(N4CCNCC4)cc3)ncc12`, the IC50 was greater than 5000 nM in assay [1], 1080 nM in assay [2], greater than 5000 nM in assay [3] and greater than 5000 nM in assay [4].
Turning to `CCOC(=O)c1c(C)c2cnc(Nc3ccc(N4CCNCC4)cc3)nc2n(C2CCCC2)c1=O`, the IC50 in assay [1] was greater than 5000 nM; in assay [6], 6 nM; in assay [3], greater than 5000 nM; in assay [4], greater than 5000 nM.
Take `Cc1c(F)c(=O)n(C2CCCC2)c2nc(Nc3ccc(N4CCNCC4)cc3)ncc12`: the IC50 was greater than 5000 nM in assay [1], 30 nM in assay [2], greater than 5000 nM in assay [3] and greater than 5000 nM in assay [4].
Consider `Cc1cc(=O)n(C2CCCC2)c2nc(Nc3ccc(N4CCC(N)C4)cc3)ncc12` (centres undefined), for which the IC50 was 64 nM in assay [2] and greater than 5000 nM in assay [3].
As to `CCc1cc(=O)n(C2CCCC2)c2nc(Nc3ccc(N4CCNCC4)cc3)ncc12`, the IC50 in assay [1] is greater than 5000 nM; in assay [2], 655 nM; in assay [3] it was greater than 5000 nM; in assay [4] it was greater than 5000 nM.
Consider `Cc1c(I)c(=O)n(C2CCCC2)c2nc(Nc3ccc(N4CCNCC4)cc3)ncc12`, for which the IC50 in assay [1] came out at 365 nM; in assay [2], 5 nM; in assay [3], 1870 nM; in assay [4], 443 nM.
As for `Cc1cc(=O)n(C2CCCC2)c2nc(Nc3ccc(N4CCNC(C)(C)C4)cc3)ncc12`, the IC50 was greater than 5000 nM in assay [1], 65 nM in assay [2], greater than 5000 nM in assay [3] and greater than 5000 nM in assay [4].
For `Cc1cc(=O)n(C2CCCC2)c2nc(Nc3ccc(N4CCN(C)CC4)cc3)ncc12`, the concentration for half-maximal inhibition (IC50) in assay [1] is greater than 5000 nM; in assay [2] it was 18 nM; in assay [3] it was greater than 5000 nM; in assay [4] it was greater than 5000 nM.
On to `Cc1cc(=O)n(C2CCCC2)c2nc(Nc3ccc(N4C[C@@H](C)N[C@@H](C)C4)cc3)ncc12`, for which the figures for the IC50 in assay [1], in assay [2] and in assay [3] were greater than 5000 nM, 240 nM and greater than 5000 nM, respectively.
On to `O=c1ccc2cnc(Nc3ccc(N4CCOCC4)cc3)nc2n1C1CCCC1`, for which the IC50 is 85 nM in assay [1], 10 nM in assay [2], 275 nM in assay [3] and 28 nM in assay [4].
On to `CC(=O)N1CCN(c2ccc(Nc3ncc4c(C)cc(=O)n(C5CCCC5)c4n3)cc2)CC1`, for which the IC50 in assay [1] was greater than 5000 nM; in assay [2], 103 nM; in assay [3] it was greater than 5000 nM; in assay [4], greater than 5000 nM.
As for `Cc1cc(=O)n(C2CCCC2)c2nc(Nc3ccc(N4CCN(CCO)CC4)cc3)ncc12`, the IC50 is greater than 5000 nM in assay [1], 35 nM in assay [2], greater than 5000 nM in assay [3] and greater than 5000 nM in assay [4].
Regarding `Cc1cc(=O)n(C2CCCC2)c2nc(Nc3ccc(N4CCNCC4)c(Cl)c3)ncc12`, the IC50 was greater than 5000 nM in assay [1], 28 nM in assay [2], greater than 5000 nM in assay [3] and greater than 5000 nM in assay [4].
`Cc1c(C(=O)O)c(=O)n(C2CCCC2)c2nc(Nc3ccc(N4CCNCC4)cc3)ncc12`: the IC50 in assay [1] was greater than 5000 nM; in assay [2] it was 32 nM; in assay [3], greater than 5000 nM; in assay [4], greater than 5000 nM.
Take `O=c1cc(C(F)(F)F)c2cnc(Nc3ccc(N4CCNCC4)cc3)nc2n1C1CCCC1`: the IC50 is greater than 5000 nM in assay [1], 2650 nM in assay [2], greater than 5000 nM in assay [3] and greater than 5000 nM in assay [4].
Turning to `CCc1c(C)c2cnc(Nc3ccc(N4CCNCC4)cc3)nc2n(C2CCCC2)c1=O`, the IC50 turned out to be 1650 nM in assay [1], 25 nM in assay [2], 4120 nM in assay [3] and 1540 nM in assay [4].
Consider `O=c1ccc2cnc(Nc3ccc(N4CCC(CCCO)CC4)cc3)nc2n1C1CCCC1`, for which the IC50 is 4550 nM in assay [1] and greater than 5000 nM in assay [3].
Consider `CN1CCN(c2ccc(Nc3ncc4ccc(=O)n(C5CCCC5)c4n3)cc2)CC1`, for which the figures for the IC50 in assay [1], in assay [2] and in assay [4] were 39 nM, 7 nM and 14 nM, respectively.
Take `Cc1cc(=O)n(C2CCCC2)c2nc(Nc3ccc(N4CCNCC4)cc3)ncc12`: the IC50 was 14 nM in assay [2] and greater than 5000 nM in assay [3].
In the case of `O=c1ccc2cnc(Nc3ccc(N4CCNCC4)cc3)nc2n1C1CCCC1`, in assay [1], the IC50 is 80 nM.
As for `Cc1cc(=O)n(C2CCCC2)c2nc(Nc3ccc(N4CCN(C=O)CC4)cc3)ncc12`, the IC50 was greater than 5000 nM in assay [1], 161 nM in assay [2], greater than 5000 nM in assay [3] and greater than 5000 nM in assay [4].
Turning to `Cc1c(Cl)c(=O)n(C2CCCC2)c2nc(Nc3ccc(N4CCNCC4)cc3)ncc12`, the IC50 was 1500 nM in assay [1], 16 nM in assay [2], greater than 5000 nM in assay [3] and 1620 nM in assay [4].
Consider `Cc1c(C)c2cnc(Nc3ccc(N4CCNCC4)cc3)nc2n(C2CCCC2)c1=O`, for which the IC50 in assay [1] is greater than 5000 nM; in assay [2] it was 165 nM; in assay [3], greater than 5000 nM.
Take `Cc1cc(=O)n(C2CCCC2)c2nc(Nc3ccc(N4CCCCC4)cc3)ncc12`: the IC50 in assay [2] is 180 nM; in assay [4] it was greater than 5000 nM.
As to `O=c1ccc2cnc(Nc3ccc(N4CCCCC4)cc3)nc2n1C1CCCC1`, the IC50 was determined as 246 nM in assay [1], 10 nM in assay [2], 570 nM in assay [3] and 660 nM in assay [4].
On to `COC(=O)c1c(C)c2cnc(Nc3ccc(N4CCNCC4)cc3)nc2n(C2CCCC2)c1=O`, for which the IC50 in assay [1] was greater than 5000 nM; in assay [2] it was 4 nM; in assay [3], greater than 5000 nM; in assay [4] it was 2820 nM.
For `Cc1cc(=O)n(C2CCCC2)c2nc(Nc3ccc(N4CCCNCC4)cc3)ncc12`, the IC50 in assay [1] is greater than 5000 nM; in assay [2] it was 52 nM; in assay [3], greater than 5000 nM; in assay [4], greater than 5000 nM.
`Cc1cc(=O)n(C(C)C)c2nc(Nc3ccc(N4CCNCC4)cc3)ncc12`: the IC50 was greater than 5000 nM in assay [1], 265 nM in assay [2], greater than 5000 nM in assay [3] and greater than 5000 nM in assay [4].
As to `Cc1cc(=O)n(C2CCCC2)c2nc(Nc3ccc(N4CCC(O)C4)cc3)ncc12` (centres undefined), the IC50 is 260 nM in assay [2] and greater than 5000 nM in assay [3].
